Measurements: ChEMBL document CHEMBL1142174, “Pyrazinoic acid and its n-propyl ester inhibit fatty acid synthase type I in replicating tubercle bacilli” (2007)
Converted amounts (≈) assume the structure as drawn.

Legend:
[1] = test system: Mycobacterium tuberculosis; experiment: Inhibition of fatty acid synthase 1 in Mycobacterium tuberculosis assessed as incorporation of [1-14C]acetate in C16 biosynthesis at 250 ug/ml
How it was run: (§1)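 M. tuberculosis was grown from frozen stock in 7H12 to OD600 0.3–0.4, diluted 10-fold and grown 48–72 h more. 10-ml aliquots (OD600 0.2–0.25) were pelleted and resuspended in fresh drug-containing medium for 12 h. Cells were labelled with [1-14C]acetate (1 μCi/ml) for 6 h. Soluble lipids were extracted and saponified, and 14C-labelled C16 was quantified.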

[2] = test system: Mycobacterium tuberculosis; experiment: Antimicrobial activity against Mycobacterium tuberculosis at pH 6 by broth microdilution test; type: functional
[3] = test system: Mycobacterium tuberculosis; experiment: Antimicrobial activity against Mycobacterium tuberculosis at pH 6.8 by broth microdilution test; type: functional
How it was run: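 Broth macrodilution MIC with an inoculum of 10^5 CFU/ml. Medium was Middlebrook 7H9 with 10% OADC, 0.2% glycerol and 0.05% Tween 80. Medium pH was set to 6 or 6.8 with 4.25% phosphoric acid or 5% dibasic potassium phosphate.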

[4] = test system: Mycobacterium tuberculosis; experiment: Inhibition of fatty acid synthase 1 in Mycobacterium tuberculosis assessed as incorporation of [1-14C]acetate in C16 biosynthesis at 800 ug/ml; how it was run: as §1
[5] = test system: Mycobacterium tuberculosis; experiment: Inhibition of fatty acid synthase 1 in Mycobacterium tuberculosis assessed as incorporation of [1-14C]acetate in C16 biosynthesis at 1250 ug/ml at pH 6.0; how it was run: as §1
[6] = test system: Mycobacterium tuberculosis; experiment: Inhibition of fatty acid synthase 1 in Mycobacterium tuberculosis assessed as incorporation of [1-14C]acetate in C16 biosynthesis at 250 ug/ml at pH 5.5; how it was run: as §1
[7] = test system: Mycobacterium tuberculosis; experiment: Inhibition of fatty acid synthase 1 in Mycobacterium tuberculosis assessed as incorporation of [1-14C]acetate in C16 biosynthesis at 1200 ug/ml at pH 6.0; how it was run: as §1

NC(=O)c1cnc(Cl)cn1
inhibition [1]: 94%

CCCOC(=O)c1cnccn1
MIC [2]: 60 mg/L (≈ 361 µM) | MIC [3]: 80 mg/L (≈ 481 µM) | inhibition [4]: 96%

O=C(O)c1cnccn1 [PYRAZINOIC ACID]
MIC [2]: 100 mg/L (≈ 806 µM) | MIC [3]: 300 mg/L (≈ 2420 µM) | inhibition [5]: 60% | inhibition [6]: 60%

NC(=O)c1cnccn1
inhibition [7]: 88%
